According to ChEMBL document CHEMBL1143266, “Synthesis of spiro[chroman-2,4'-piperidin]-4-one derivatives as acetyl-CoA carboxylase inhibitors” (Bioorg Med Chem Lett, 2009):
pIC50: −log10 of the molar value. Blank lines part the entries; values can stand above or below the molecule they belong to.

Legend:
[1] = (§1) Inhibition of acetyl-CoA carboxylase in rat skeletal muscle by HPLC at 1 uM/L; format: tissue-based, Muscle tissue
In short: (§2)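 Biotinylated enzyme bound on a streptavidin column, eluted with 5 mM biotin, and protein quantified by Bradford. Buffer was 50 mM HEPES pH 7.5, 20 mM MgCl₂, 10 mM tripotassium citrate, 0.075% BSA, 2 mM ATP, 1 mM acetyl-CoA and 17.6 mM NaHCO₃, stopped with 10% perchloric acid. HPLC read-out measured acetyl-CoA loss and/or malonyl-CoA formation.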

Rattus norvegicus [2] = species: Rattus norvegicus; experiment: as §1; format: tissue-based; conditions: Muscle tissue; in short: as §2
[3] = Inhibition of acetyl-CoA carboxylase in rat skeletal muscle by HPLC; format: tissue-based, Muscle tissue
Rattus norvegicus [4] = species: Rattus norvegicus; experiment: Inhibition of acetyl-CoA carboxylase in rat skeletal muscle by HPLC at 10 uM; format: tissue-based; conditions: Muscle tissue; in short: as §2
Rattus norvegicus [5] = species: Rattus norvegicus; experiment: Inhibition of acetyl-CoA carboxylase in rat skeletal muscle by HPLC at 5 uM; format: tissue-based; conditions: Muscle tissue; in short: as §2
[6] = Membrane permeability at pH 6.8 by PAMPA; format: ADME; conditions: read-out: permeability
Mus musculus = experiment: Reduction in respiratory quotient in ip dosed C57BL/6J mouse administered once a day for 8 days measured after 24 hrs of day 7 acclimatization in presence of high carbohydrate; format: functional, organism-based
In short: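 C57BL/6J mice aged 7–8 weeks on normal chow (carbohydrate 64%, fat 7%, protein 20%), n = 8 per group, got vehicle or 30 or 60 mg/kg ip once daily for 8 days. After 24 h cage acclimatization from day 7, O₂ consumption and CO₂ production were recorded immediately post-dose. The first 30 min were excluded, and RQ was averaged over the initial 8 h and compared by Student's t test.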

Compound: O=C1CC2(CCN(C(=O)N3c4ccccc4Oc4ccccc43)CC2)Oc2cc(N3CCOCC3)ccc21
pIC50 [1]: 6.68

Compound: COc1cc(C(=O)N2CCC3(CC2)CC(=O)c2cc(Nc4ccnn4C)ccc2O3)nc2c(OC)cccc12
inhibition (Rattus norvegicus [2]): 100%

Compound: COc1cc(C(=O)N2CCC3(CC2)CC(=O)c2cc(-c4nc[nH]n4)ccc2O3)nc2c(OC)cccc12
inhibition (Rattus norvegicus [2]): 100%

Compound: O=C1CC2(CCN(C(=O)N3c4ccccc4Oc4ccccc43)CC2)Oc2ccc(N3CCOCC3)cc21
pIC50 [1]: 7.00

Compound: O=C1CC2(CCN(C(=O)N3c4ccccc4Sc4ccccc43)CC2)Oc2ccccc21
inhibition (Rattus norvegicus [4]): 16%

Compound: O=C1CC2(CCN(C(=O)N3c4ccccc4Oc4ccccc43)CC2)Oc2ccccc21
inhibition (Rattus norvegicus [5]): 51%

Compound: CC(=O)N[C@H](C)C#Cc1ccc2c(c1)C(=O)CC1(CCN(C(=O)c3cc(-c4ccccc4)nc(-c4ccccc4)c3)CC1)O2
pIC50 [3]: 7.21
inhibition (Rattus norvegicus [4]): > 90%

Compound: CCCC(=O)N(C)c1ccc2c(c1)C(=O)C(C)(C)C1(CCN(C(=O)c3cc(-c4ccccc4)nc(-c4ccccc4)c3)CC1)O2
inhibition (Rattus norvegicus [4]): 83%

Compound: CC1(C)C(=O)c2ccccc2OC12CCN(C(=O)c1cc(-c3ccccc3)nc(-c3ccccc3)c1)CC2
inhibition (Rattus norvegicus [4]): 44%

Compound: O=C1CC2(CCN(C(=O)N3c4ccccc4CCc4ccccc43)CC2)Oc2ccc(N3CCOCC3)cc21
inhibition (Rattus norvegicus [4]): 7%

Compound: CCCC(=O)Nc1ccc2c(c1)C(=O)CC1(CCN(C(=O)N3c4ccccc4Sc4ccccc43)CC1)O2
inhibition (Rattus norvegicus [4]): 48%

Compound: CCCC(=O)Nc1ccc2c(c1)C(=O)CC1(CCN(C(=O)N3c4ccccc4Oc4ccccc43)CC1)O2
pIC50 [1]: 7.00

Compound: O=C1CC2(CCN(C(=O)N3c4ccccc4Sc4ccccc43)CC2)Oc2ccc(N3CCOCC3)cc21
inhibition (Rattus norvegicus [4]): 64%

Compound: CCCC(=O)Nc1ccc2c(c1)C(=O)CC1(CCN(C(=O)N3c4ccccc4CCc4ccccc43)CC1)O2
inhibition (Rattus norvegicus [4]): 4%

Compound: O=C1CC2(CCN(C(=O)N3c4ccccc4Oc4ccccc43)CC2)Oc2ccc(N3CCCC3=O)cc21
pIC50 [1]: 6.63

Compound: O=C(c1c2ccccc2cc2ccccc12)N1CCC(N2CCC[C@@H](C(=O)N3CCOCC3)C2)CC1
inhibition (Rattus norvegicus [4]): > 90%

Continued, in another order:

pIC50 [3]: 7.57
inhibition (Rattus norvegicus [4]): > 90%
Compound: CN1CCN(c2ccc3c(c2)OC2(CCN(C(=O)c4cc(-c5ccccc5)nc(-c5ccccc5)c4)CC2)CC3=O)CC1

pIC50 [3]: 8.22
inhibition (Rattus norvegicus [4]): > 90%
Compound: O=C1CC2(CCN(C(=O)c3cc(-c4ccccc4)nc(-c4ccccc4)c3)CC2)Oc2ccc(N3CCOCC3)cc21

pIC50 [3]: 7.59
inhibition (Rattus norvegicus [4]): > 90%
Compound: O=C1CC2(CCN(C(=O)c3cc(-c4ccccc4)nc(-c4ccccc4)c3)CC2)Oc2cc(N3CCOCC3)ccc21

pIC50 [3]: 7.44
inhibition (Rattus norvegicus [4]): > 90%
Compound: O=C1CC2(CCN(C(=O)c3cc(-c4ccccc4)nc(-c4ccccc4)c3)CC2)Oc2cc(N3CCCCC3)ccc21

pIC50 [3]: 7.23
inhibition (Rattus norvegicus [4]): > 90%
Compound: CC1COCC(C)N1c1ccc2c(c1)OC1(CCN(C(=O)c3cc(-c4ccccc4)nc(-c4ccccc4)c3)CC1)CC2=O (centres undefined)

Papp [6]: 26.8 ×10⁻⁶ cm/s
pIC50 [3]: 7.85
inhibition (Rattus norvegicus [4]): > 90%
Compound: O=C1CC2(CCN(C(=O)c3cc(-c4ccccc4)nc(-c4ccccc4)c3)CC2)Oc2ccc(N3CCCC3=O)cc21
Activity (Mus musculus): Dose-dependent effect

pIC50 [3]: 8.22
inhibition (Rattus norvegicus [4]): > 90%
Compound: CCCC(=O)Nc1ccc2c(c1)C(=O)CC1(CCN(C(=O)c3cc(-c4ccccc4)nc(-c4ccccc4)c3)CC1)O2

pIC50 [3]: 8.70
inhibition (Rattus norvegicus [4]): > 90%
Compound: Cc1cc2c(cc1N1CCOCC1)C(=O)CC1(CCN(C(=O)c3cc(-c4ccccc4)nc(-c4ccccc4)c3)CC1)O2

pIC50 [3]: 7.21
inhibition (Rattus norvegicus [4]): > 90%
Compound: O=C1CC2(CCN(C(=O)c3cc(-c4ccccc4)nc(-c4ccccc4)c3)CC2)Oc2cc(N3CCCC3)ccc21

pIC50 [3]: 5.92
inhibition (Rattus norvegicus [4]): > 90%
Compound: O=C1CC2(CCN(C(=O)c3cc(-c4ccccc4)nc(-c4ccccc4)c3)CC2)Oc2ccccc21
